Rows were chosen to be rich in hits. Some 3.9% of all compounds tested hit in one or more screens of this group.
UPR XBP1 act = activators of adaptive XBP1 UPR arm, primary screen, cell-based, CHO-XBP1 luciferase reporter, luminescence, uHTS | IRE1-XBP1 UPR activation; percent of tunicamycin response, DMSO as zero | AID 463104, 2010 | 0.33% of 330,000 active | activation, % at 20 µM;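 active means versus positive control, 20 µM dose yields 30% or more activation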
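Material: CHO cell line with stable XBP1 luciferase reporter; buffer or medium: F12 medium containing 10% fetal bovine serum; compound: single point, 20 µM final compound, 1% DMSO; incubation: 6 h treatment, 37 °C; measured by: glow luminescence from Steady-Glo reagent; evaluation: activation, % of tunicamycin; control set: tunicamycin high, DMSO low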
CHOP inhibitor = inhibitors of CHOP promoter induction, primary screen, cell-based, unfolded protein response, luciferase reporter. CHO-K1 CHOP-promoter luciferase, tunicamycin-induced, 15-18 h. inhibition, % at 10 µM. 3.8% of 220,000 active. AID 2732, 2010;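 active means compounds that reduced the stress-induced luciferase reporter signal by more than about 70% of percent inhibition, limit read from the data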
Gli-Sufu antag = Gli-Sufu pathway antagonists, primary screen, luciferase luminescence, Sufu-KO-LIGHT cells, uHTS; AID 588413, 2011; inhibition, % at 5 µM; Sufu-KO-LIGHT fibroblasts, Gli luciferase reporter luminescence; 0.74% of 340,000 active;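 active means inhibition above about 55%, limit read from the data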
Jurkat NFkB inh = inhibitors of induced NF-kB luciferase reporter, primary screen, TCR NF-kB activation inhibitor project, cell-based, luminescence, uHTS; Jurkat, PMA/ionomycin-induced NF-kB luciferase reporter; 0.53% of 330,000 active; inhibition, % at 4 µM; in the data active means inhibition above about 50%
CHOP UPR activ = activators of apoptotic CHOP UPR arm, primary screen, cell-based, CHO-CHOP luciferase reporter, luminescence, uHTS | UPR activation; percent of tunicamycin response over DMSO baseline | activation, % at 10 µM | 0.34% of 330,000 active | AID 449763, 2010;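 active means at 10 µM dose, activation of 40% or more, normalized to positive control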
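System: CHO CHOP reporter cells. Amount: 500 cells per well. Buffer or medium: F12 medium, 10% FBS. Compound dosing: one dose, 10 µM in 0.5% DMSO. Incubation: 6 h compound exposure at 37 °C after overnight seeding. Technique: Steady-Glo luciferase luminescence. Benchmarks: tunicamycin and DMSO controls.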
697 NFkB inh = inhibitors of PMA/ionomycin-induced NF-kB reporter, 697 cells, primary screen, B-cell NF-kB inhibitor project, cell-based, luminescence, uHTS | 697 B-cell NF-kB luciferase reporter, 16 h | inhibition, % at 4 µM | 0.33% of 330,000 active | AID 435022, 2010; in the data active means inhibition above about 35%
Numbers stand for hits; 0 = inactive; - = not tested or not shown.

SMILES	UPR XBP1 act	CHOP inhibitor	Gli-Sufu antag	Jurkat NFkB inh	CHOP UPR activ	697 NFkB inh
Cc1ccc(C)c(OCC(=O)N/N=C/c2c(C)nn(-c3ccccc3)c2Cl)c1	0	83.0	-	0	0	0
CCOc1ccc(C(=O)NC(=S)NC2CCCC2)cc1[N+](=O)[O-]	0	71.4	0	0	0	0
CCOC(=O)c1c(C)[nH]c(C(=O)OCCOc2ccccc2C)c1C	-	74	0	-	-	-
C[C@@H]1COC(=O)[C@@H](CC(=O)OC(C)(C)C)C/C=C\C[C@H](CC(=O)NCCO)C(=O)N1	0	-	0	0	0	0
Cc1cc(C)c(NC(=O)CS(=O)CC(=O)NCCN2CCCCCC2)c(C)c1 (centres undefined)	0	-	0	0	0	0
Cc1ccc(CC(NC(=O)c2ccc(C)cc2)C(=O)O)cc1 (centres undefined)	0	-	0	-	0	0
COc1cc(C(=O)Oc2cccc(Nc3ncnc4ccccc34)c2)cc(OC)c1OC	0	91.8	0	0	0	0
Cc1ccc(-c2nc3ccccc3o2)cc1NC(=S)NC(=O)c1cc2ccccc2o1	-	85	0	-	-	-
C=CCn1c(SCc2ccc(Cl)cc2)nc2cc(C(=O)N3CCC(C(N)=O)CC3)ccc2c1=O	0	83	0	0	0	0
O=C1CC2(CCCC2)Oc2ccc(F)cc21	0	-	0	0	0	0
COc1ccccc1C(C)NC(=O)Cc1ccc(S(=O)(=O)N2CCOCC2)s1 (centres undefined)	0	-	0	0	0	0
Cc1cc(C)cc(OCC(=O)OCc2cc([N+](=O)[O-])cc3c2OCOC3)c1	0	-	0	0	0	0
Cc1cc(C)nc(SCc2nnc(SCC(=O)Nc3ccc(Cl)c(C(F)(F)F)c3)o2)n1	0	75	0	0	0	0
Brc1ccc(-c2nc(N/N=C/c3cccnc3)c3ccccc3n2)cc1	0	74.2	0	0	0	0
CCCCCCCCCCCCCCCCn1cc[n+](CC(C)=O)c1	-	0	73	-	-	-
O=C(Nc1nnc2n1CCS2)c1ccc(Br)o1	0	-	0	0	0	0
Cc1ccc(-c2nnn(CC(=O)N(c3ccccc3F)C(C(=O)NC3CCCC3)c3ccco3)n2)o1 (centres undefined)	0	0	0	0	0	0
COc1cccc(NC(=O)Nc2ccc(Cc3ccncc3)cc2)c1	0	70.2	0	0	0	0
O=C(Oc1ccc2c(-c3ccccc3)cc(=O)oc2c1)c1cccs1	0	0	0	0	0	0
Brc1ccc2c(c1)OCCOCCOc1cc(Br)ccc1OCCOCCOCCO2	0	83	0	0	0	0
CCN(CC)C(=O)[C@H]1C[C@H](CC(=O)NCCC2=CCCCC2)C(=O)N2CCc3c([nH]c4ccc(Cl)cc34)[C@]12C	0	-	0	-	0	0
O=C1c2ccccc2S(=O)(=O)c2cc(C(=O)N3CCN(c4ccc(Cl)cn4)CC3)ccc21	0	-	0	0	0	0
O=C(CCCOc1ccc(Cl)cc1Cl)N/N=C/c1ccccc1O	0	85	0	0	0	0
Cc1ccc(CN2C(=O)N/C(=C\c3ccc(N4CCOCC4)cc3)C2=O)cc1	0	92.3	0	0	0	0
COc1ccc2c(c1)c1nc3ccccc3nc1n2CC(=O)OC(C)C	0	94	0	0	0	0
CCC(NC(=S)NC1CCCCC1)c1ccc(C)cc1 (centres undefined)	0	-	-	0	0	0
Cc1ccc(NC(=O)c2cc(N3C(=O)C=CC3=O)ccc2Cl)cc1C	0	104	0	0	0	0
